The results in this text go back to ChEMBL document CHEMBL5104125, “Copper chelating cyclic peptidomimetic inhibits Aβ fibrillogenesis” (RSC Med Chem, 2022).

Active and inactive are the calls of the source. The rule behind the calls is not given here. Where a SMILES comes first, the peptide text is derived from it. [ ]: non-standard residue; d: D form. The star is where a group is joined. X1 = CCN(CC)c1ccc2c(-c3ccc(C(=O)*)cc3)c3ccc(N(CC)CC)cc3[o+]c2c1; Sar = CNCC(=O)O

Series [1] in a line: Cytotoxicity against mouse Neuro2a cells assessed as reduction in cell viability by MTT assay. In kind it is toxicity, cell-based, N2a. The procedure, abridged:
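Neuro2a mouse neuronal cells treated with fluorescently labelled peptides; viability read by MTT after 24 h. IC50 calculated from linear regression of viability versus concentration.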

Series [2] in a line: Drug uptake in mouse Neuro2a cells assessed as drug internalization in cytoplasm at 100 uM by confocal microscopy. In kind it is ADME. Particulars: n2a. The procedure, abridged: (§1)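 Neuro2a cells treated with fluorescein- or Rhodamine B-labelled peptide at 100 μM, alone or together. Green and red fluorescence imaged in bright and dark field at 20×. Co-localization checked by confocal imaging at 63×, with green and red channels captured separately and then merged.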

Series [3] is described as follows: Drug uptake in mouse Neuro2a cells assessed as drug co-localization in cell at 100 uM in presence of PA19fCP-FI by confocal microscopy. Particulars: n2a. In kind it is ADME, cell-based. In a few lines:
as §1

The species named for series [4] is Homo sapiens. Briefly: Binding affinity to Rhodamine B labelled amyloid beta (9-21 residues) (unknown origin) assessed as increase in fluorescence intensity of Rhodamine B at 20 uM incubated for 24 hrs by FRET analysis (Rvb= 601 nm). In a few lines:
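FRET between fluorescein-labelled cyclic peptide (donor) and Rhodamine B-labelled Aβ9-21 model peptide (acceptor), mixed 1:1, ~20 μM each in PBS (50 mM, pH 7.4), incubated 24 h at 37 °C. Donor and mixture excited at 492 nm, acceptor alone at 567 nm; emission spectra recorded. Representative of several independent repeats.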

Series [5] can be described thus: Drug uptake in mouse Neuro2a cells assessed as drug internalization in cell membrane at 100 uM by confocal microscopy. In kind it is ADME. Particulars: n2a. The procedure, abridged: as §1
A short description of series [6]: Drug uptake in mouse Neuro2a cells assessed as drug co-localization in cell at 100 uM in presence of MA.beta-RhB by confocal microscopy. In kind it is ADME, cell-based. To be noted: n2a. In a few lines:
as §1

The target in series [7] is Amyloid-beta precursor protein (Homo sapiens) (UniProt P05067). Briefly: Inhibition of amyloid beta (1 to 40) (unknown origin) aggregation at 0.5 M incubated for 6 days by thioflavin S based fluorescence analysis relative to control. To be noted: time 6.0 day.
The target is the same in series [8]. As to the kind of experiment: Inhibition of amyloid beta (1 to 40) (unknown origin) aggregation at 1 M incubated for 6 days by thioflavin S based fluorescence analysis relative to control. To be noted: time 6.0 day.
For series [9] the target is unchanged. Briefly: Inhibition of amyloid beta (1 to 40) (unknown origin) aggregation at 2 M incubated for 6 days by thioflavin S based fluorescence analysis relative to control. To be noted: time 6.0 day. The procedure, abridged:
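Aβ1-40 (40 μM) co-incubated with 0.5-, 1- or 2-fold molar excess of peptide in PBS pH 7.4 at 37 °C for six days; ThT fluorescence monitored over time. Experiment done thrice, with two sets per solution and three readings per set.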

For series [10] the target is unchanged. As to the kind of experiment: Inhibition of amyloid beta (1 to 40) (unknown origin) aggregation assessed as reduction in fibrillar assembly at 2 M incubated for 6 days by TEM analysis. To be noted: time 6.0 day. The procedure, abridged:
(§2)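 Aβ1-40 (40 μM) co-incubated with 2-fold molar excess of peptide in PBS pH 7.4 at 37 °C for six days. TEM images (200 nm scale) and Congo red-stained birefringence images (20 μm scale) captured.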

For series [11] the target is unchanged. As to the kind of experiment: Inhibition of amyloid beta (1 to 40) (unknown origin) aggregation assessed as bright green-gold birefringence at 2 M incubated for 6 days by Congo-red staining based image analysis. To be noted: time 6.0 day. The procedure, abridged:
as §2

Series [12] has the same target. As to the kind of experiment: Inhibition of amyloid beta (1 to 40) (unknown origin) aggregation assessed as reduction in beta sheet conformation at 2 M incubated for 6 days by circular dichroism analysis. To be noted: time 6.0 day. (In general: Circular dichroism is the unequal absorption of left and right circularly polarised light.)
For series [13] the target is unchanged. As to the kind of experiment: Inhibition of amyloid beta (1 to 40) (unknown origin) aggregation assessed as reduction in beta sheet conformation at 2 M incubated for 6 days by FTIR analysis. To be noted: time 6.0 day.
For series [14] the target is unchanged. As to the kind of experiment: Inhibition of Cu2+ induced amyloid beta (1 to 40) (unknown origin) aggregation assessed as reduction in fibrils at 80 uM incubated for 36 hrs in presence of CuSO4 by thioflavin S based fluorescence analysis. Particulars: in the assay text read “thioflavin T” for “thioflavin S”. The procedure, abridged: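 Aβ1-40 (40 μM) with CuSO4 (40 μM) and test peptide (80 μM) in PBS pH 7.4, 37 °C, 36 h. ThT fluorescence read at ex 440 nm / em 485 nm, with ThT-plus-PBS reference subtracted. Mean of three independent experiments ± SD.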

A short description of series [15]: Metal chelating activity assessed as compound-Cu2+ complex formation by measuring red shift at 1:1 ratio in presence of CuSO4 by UV-Vis spectra analysis (Rvb= 265 nm).
The nature of series [16]: Metal chelating activity assessed as compound-Zn2+ complex formation by measuring red shift at 1:1 ratio in presence of ZnCl2 by UV-Vis spectra analysis (Rvb= 265 nm).
Series [17] can be described thus: Metal chelating activity assessed as compound-Cu2+ complex formation by measuring red shift at 2:1 ratio in presence of CuSO4 by UV-Vis spectra analysis (Rvb= 264 nm).
Series [18] is described as follows: Metal chelating activity assessed as compound-Zn2+ complex formation by measuring red shift at 2:1 ratio in presence of ZnCl2 by UV-Vis spectra analysis (Rvb= 264 nm).
Series [19] can be described thus: Metal chelating activity assessed as compound-Cu2+ complex formation by measuring exothermic event at 50 uM in presence of CuSO4 by isothermal titration calorimetry assay. The procedure, abridged: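 ITC at 27 °C in 20 mM Tris-HCl pH 7.4. Metal solution (1.5 mM) in the syringe was titrated into peptide (50 μM) in the cell over 30 injections. Heats of dilution of metal into buffer were subtracted. ΔH, ΔS, K and n were fitted with a sequential two-site binding model.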
Background: Isothermal titration calorimetry measures the heat released or taken up as one component is titrated into another.

The nature of series [20]: Metal chelating activity assessed as compound-Cu2+ complex formation by measuring deviation in g values at 1 to 2 M in presence of CuSO4 by electron spin resonance analysis. To be noted: dose 1-2 M. In a few lines: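 ESR spectra recorded at room temperature on Cu2+ solution (5 mM) alone and with 1- or 2-fold molar ratio of peptide; g values read.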
Series [21] deals with Amyloid-beta precursor protein (Homo sapiens) (UniProt P05067). Briefly: Inhibition of Cu2+ induced amyloid beta (1 to 40) (unknown origin) aggregation assessed as disapperance of fibrillar assembly at 80 uM incubated for 36 hrs by TEM analysis. The procedure, abridged:
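Aβ1-40 (40 μM) incubated with CuSO4 (40 μM) and test peptide (80 μM) in PBS pH 7.4 at 37 °C for 36 h, then imaged by TEM. Representative image from several repeats.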

Series [22] is filed under the species Homo sapiens. As to the kind of experiment: Metal chelating activity assessed as extraction of Cu2+ from amyloid beta (1 to 40) (unknown origin)-Cu2+ complex by measuring fluorescence of Tyr10 at 80 uM incubated for 36 hrs by tyrosine intrinsic fluorescence assay. In a few lines: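 Aβ1-40 (40 μM) in PBS (50 mM, pH 7.4), with Cu2+ added at 40 μM, then peptide at 80 μM (1:1:2). Tyr10 intrinsic fluorescence emission read at 308 nm and expressed as normalized fluorescence intensity.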

For series [23], the target named is Amyloid-beta precursor protein (Homo sapiens) (UniProt P05067). Briefly: Inhibition of amyloid beta (1 to 40) (unknown origin) aggregation assessed as increase in size of off-target aggregated species at 80 uM incubated upto 24 hr by DLS analysis. The procedure, abridged: (§3)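 Aβ1-40 (40 μM) alone or with 2 equivalents of peptide, incubated at pH 7.4, 37 °C. DLS size distribution and TEM morphology (500 nm scale) recorded at 1, 6, 12 and 24 h.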

Series [24] shares this target. Briefly: Inhibition of amyloid beta (1 to 40) (unknown origin) aggregation assessed as off-pathway aggregated species at 80 uM incubated upto 24 hr by TEM analysis. Particulars: TDE = time-dependent effect. In a few lines:
as §3

Series [25] deals with Lipid bilayer. As to the kind of experiment: Inhibition of membrane destabilization in carboxyfluorescein dye entrapped large unilamellar vesicle assessed as decrease in amyloid beta (1-40) induced carboxyfluorescein leakage upto 48 hrs by TEM analysis. To be noted: in the assay text read “by fluorescence analysis” for “by TEM analysis”. In a few lines: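 Carboxyfluorescein-loaded LUVs in PBS (50 mM) exposed to pre-incubated Aβ1-40 alone or Aβ1-40 with peptide (1:2). Final lipid 50 μM, Aβ1-40 2.5 μM (peptide:lipid 1:20), 37 °C. Dye leakage measured by fluorescence at intervals from 1 to 48 h; untreated LUV as control.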

Sequence of Amyloid-beta precursor protein (Homo sapiens) (P05067 whole entry): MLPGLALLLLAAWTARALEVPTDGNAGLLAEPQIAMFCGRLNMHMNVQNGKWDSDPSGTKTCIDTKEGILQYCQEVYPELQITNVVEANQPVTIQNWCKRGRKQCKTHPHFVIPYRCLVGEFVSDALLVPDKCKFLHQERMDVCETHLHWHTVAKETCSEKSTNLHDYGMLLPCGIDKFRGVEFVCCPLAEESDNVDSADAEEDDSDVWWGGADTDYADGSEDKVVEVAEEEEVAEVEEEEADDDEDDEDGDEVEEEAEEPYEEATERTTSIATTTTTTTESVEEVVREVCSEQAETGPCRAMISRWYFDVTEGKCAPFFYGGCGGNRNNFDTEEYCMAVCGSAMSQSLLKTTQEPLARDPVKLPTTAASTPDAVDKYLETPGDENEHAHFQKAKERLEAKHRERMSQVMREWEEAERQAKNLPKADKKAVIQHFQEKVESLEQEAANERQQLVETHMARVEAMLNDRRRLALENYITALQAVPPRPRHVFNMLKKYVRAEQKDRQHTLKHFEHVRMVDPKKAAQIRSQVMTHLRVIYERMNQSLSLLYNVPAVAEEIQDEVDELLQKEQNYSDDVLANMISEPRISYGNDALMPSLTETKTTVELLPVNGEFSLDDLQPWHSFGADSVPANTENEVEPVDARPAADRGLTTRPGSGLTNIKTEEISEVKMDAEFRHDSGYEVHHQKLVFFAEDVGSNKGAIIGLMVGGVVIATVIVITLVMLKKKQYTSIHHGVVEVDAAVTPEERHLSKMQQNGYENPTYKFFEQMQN

The IC50 is the concentration needed to halve the response being measured. With `CCN(CC)c1ccc2c(-c3ccc(C(=O)N(C)CC(=O)NCC(=O)N[C@@H](Cc4ccc(O)cc4)C(=O)N[C@@H](CCC(=O)O)C(=O)N[C@H](C(=O)N[C@@H](Cc4c[nH]cn4)C(=O)N[C@@H](Cc4c[nH]cn4)C(=O)N[C@@H](CCC(N)=O)C(=O)N[C@@H](CCCCN)C(=O)N[C@@H](CC(C)C)C(=O)N[C@H](C(=O)N[C@@H](Cc4ccccc4)C(=O)N[C@@H](Cc4ccccc4)C(=O)N[C@@H](C)C(=O)NCC(N)=O)C(C)C)C(C)C)cc3)c3ccc(N(CC)CC)cc3[o+]c2c1` (X1-[Sar]GYEVHHQKLVFFAG-NH2), the IC50 in series [1] is 150 µM. Also, the Drug uptake result in [2] and in [3] was “Active” in each case.

As to `CC(C)C[C@@H]1NC(=O)[C@H](CCCCNC(=O)c2ccccn2)NC(=O)[C@H](CCCCNC(=S)Nc2ccc(-c3c4ccc(=O)cc-4oc4cc(O)ccc34)c(C(=O)O)c2)NC(=O)[C@H](CCC(N)=O)NC(=O)[C@H](C)NC(=O)[C@H](Cc2ccccc2)NC(=O)[C@@H](Cc2ccccc2)NC(=O)[C@H](C(C)C)NC1=O`, the OD in series [4] worked out at 604 nm. Further, in [1], the IC50 was 200 µM. For the same compound, the Drug uptake entry in [5] and in [6] was “Active” throughout.

One may read the inhibition as the share of the control response that was lost under treatment. For the compound `CC(C)C[C@@H]1NC(=O)[C@H](CCCCNC(=O)c2ccccn2)NC(=O)[C@H](CCC(N)=O)NC(=O)[C@H](C)NC(=O)[C@H](Cc2ccccc2)NC(=O)[C@@H](Cc2ccccc2)NC(=O)[C@H](C(C)C)NC1=O`, the inhibition in series [7] is 32.4%; in series [8], 52.6%; in series [9], 85.6%; in series [12], 85%; in [13], 85%; in [24] it was “Tde”. Moreover, the inhibition result in [10], in [11], in series [14], in series [21], in series [23] and in [25] was “Active” each time. The OD in [15] amounted to 271 nm; in series [16] it was 268 nm; in series [17] it was 270 nm; in [18] it was 267 nm. Further, the result in series [19] and in [20] was Active. Besides, the Activity in series [22] stood at 84.3%.

For `CC(C)C[C@@H]1NC(=O)[C@H](CCCCN)NC(=O)[C@H](CCC(N)=O)NC(=O)[C@H](C)NC(=O)[C@H](Cc2ccccc2)NC(=O)[C@@H](Cc2ccccc2)NC(=O)[C@H](C(C)C)NC1=O`, the inhibition in [7] turned out to be 25.2%; in series [8], 47.9%; in series [9], 73.7%; in [12] it was 74%; in series [13] it was 74%. Moreover, the inhibition entry in series [10] and in series [11] was “Active” each time.

With `CC(=O)N[C@@H](CCCCN)C(=O)N[C@@H](CC(C)C)C(=O)N[C@H](C(=O)N[C@H](Cc1ccccc1)C(=O)N[C@@H](Cc1ccccc1)C(=O)N[C@@H](C)C(=O)N[C@@H](CCC(N)=O)C(=O)O)C(C)C`, the inhibition in [7] is 7.9%; in series [8], 15.1%; in series [9], 27.2%.
